Hits are enriched below; roughly 2.9% of the tested compounds scored in any of these assays.
NALP1 inh: NALP1 inflammasome inhibitors in reconstituted yeast, colorimetric, S. cerevisiae, triplicate retest; inhibition, % at 10 µM; S. cerevisiae NALP1/ASC/caspase-1 growth, X-gal OD620, 72 h; actives 0.61% (n = 280,000); in the data active = inhibition mostly above about 24%, no sharp cut-off; inactive = mostly below about 32%
IMP-1 inh: IMP-1 metallo-beta-lactamase inhibitors, primary screen, biochemical, epi-absorbance readout, Pseudomonas aeruginosa enzyme; purified IMP-1, nitrocefin hydrolysis, epi-absorbance fluorescence; metallo-beta-lactamase IMP-1 (Pseudomonas aeruginosa); AID 1556, 2009; actives 0.45% (n = 290,000); inhibition, % at 5.6 µM;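 active = inhibition above the mean plus 3 SD of all compounds in the same screening run, cut at about 4.5% in these data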;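 note: 0% = IMP-1 with DMSO and 100% = DMSO wells lacking enzyme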
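System: purified IMP-1 / Input: IMP-1 dispensed at 0.2 nM / Medium: 50 mM HEPES pH 7.1, 50 µM ZnSO4, 0.05% Brij 35 / Timing: 15 min enzyme–compound preincubation, then 25 min nitrocefin reaction, 25 °C / Technique: plate fluorescence quenching by hydrolysis product, ex 480/em 530 nm / Repeats: singlicate testing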
VIM-2 inh: VIM-2 metallo-beta-lactamase inhibitors, primary screen, biochemical, epi-absorbance readout, Pseudomonas aeruginosa enzyme; purified VIM-2, nitrocefin hydrolysis, epi-absorbance fluorescence; inhibition, % at 5.6 µM; actives 0.89% (n = 290,000); AID 1527, 2009;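 active = inhibition above the mean of all tested compounds plus 3 SD, cutoff set per screening run, cut at about 7.5% in these data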;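 note: red hydrolysis product quenches plate fluorescence so inhibitors raise well fluorescence; 0% = enzyme with DMSO and 100% = DMSO without enzyme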
SUMO HTRF inh: inhibitors of in vitro SUMOylation cascade, primary screen, biochemical, HTRF, uHTS; SUMO-conjugating enzyme UBC9 (Homo sapiens), P63279; inhibition, % at 35 µM; HTRF SUMOylation assay, SAE1/SAE2 + UBC9; actives 0.36% (n = 290,000); in the data active = inhibition above about 50%, passing the limit was not always enough
Target sequence (P63279 whole entry, looked up): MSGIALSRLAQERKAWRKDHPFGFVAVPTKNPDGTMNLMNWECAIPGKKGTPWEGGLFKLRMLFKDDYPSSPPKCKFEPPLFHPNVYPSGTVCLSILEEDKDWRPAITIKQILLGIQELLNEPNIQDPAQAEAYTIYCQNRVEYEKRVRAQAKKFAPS
DNA FID counter: compounds displacing fluorescent DNA intercalator, primary screen, artefact control for HCV NS3 helicase inhibitor project, biochemical, FID fluorescence; DNA fluorescent intercalator displacement; inhibition, % at 7.9 µM; actives 0.17% (n = 290,000); in the data active = inhibition above about 37%;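 note: 0% = vehicle and 100% = reference compound; higher means more ethidium bromide displaced from hairpin DNA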
Mot1-301 SUMO: yeast Mot1-301 growth rescue at high temperature, primary screen, SUMOylation pathway inhibitor project, S. cerevisiae, ATP luminescence, 38.5C; actives 1% (n = 320,000); growth rescue, % at 18.8 µM; S. cerevisiae Mot1-301 growth rescue; percent above DMSO median, 100 means doubled;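 active = every valid replicate shows activation above 250% relative to neutral control wells; inactive = the rest, any valid replicate at or below 250%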;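 note: OY570 slx delta 5 strain wells were the positive control but not used for scaling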
The depositor's hits bear a star.

For Cc1ncc(CO)c(/C=N/NC(=O)c2cc(O)c(O)c(O)c2)c1O the results were NALP1 inh -15.8, IMP-1 inh 24.1*, VIM-2 inh -0.7, SUMO HTRF inh 57.9 and DNA FID counter -4.5.
`CN1CCN(C2=C(Cl)C(=O)C(c3cnc(N4CCCCC4)s3)=C(Cl)C2=O)CC1` gave NALP1 inh 71.9*, IMP-1 inh -0.1, VIM-2 inh 0.1, SUMO HTRF inh 24.0, DNA FID counter 2.0 and Mot1-301 SUMO -25.9.
O=c1c([N+](=O)[O-])c(N2CCCCC2)c2ccccc2n1-c1ccccc1 was read as NALP1 inh 36.4*, IMP-1 inh -4.5, VIM-2 inh -2.7, SUMO HTRF inh -20.2, DNA FID counter -1.8 and Mot1-301 SUMO 7.0.
For CCN(CC)CCCN(C(=O)c1ccc(OC)cc1)c1nc(-c2ccc(OC)cc2)cs1 the results were NALP1 inh 30.5, IMP-1 inh 0.9, VIM-2 inh 2.2, SUMO HTRF inh -1.9, DNA FID counter 44.1* and Mot1-301 SUMO -8.0.
O=C(c1ccccc1)N1CCN(c2ccc(N3CCOCC3)nn2)CC1 was read as Mot1-301 SUMO 60.7.
For CCOc1cccc(CN2CCCC(C(=O)Nc3cccc(-n4cccn4)c3)C2)c1 (stereo not drawn) the results were NALP1 inh 5.6, IMP-1 inh -0.8, VIM-2 inh -1.6, SUMO HTRF inh -1.6, DNA FID counter 15.1 and Mot1-301 SUMO 3.3.
For O=C(CSc1nnc(CNC(=O)c2ccc(F)cc2)o1)NCc1ccc2c(c1)OCO2 the results were NALP1 inh 16.1, IMP-1 inh -2.9, VIM-2 inh -2.5, SUMO HTRF inh -4.5, DNA FID counter -10.7 and Mot1-301 SUMO 1.2.
For Cc1cc(C)c2c(=O)[nH]c(SCC(=O)N(C)C)nc2n1 the results were NALP1 inh 15.3, IMP-1 inh -2.4, VIM-2 inh -2.0, SUMO HTRF inh 28.1, DNA FID counter 75.2* and Mot1-301 SUMO 129.6.
Cc1ccc(C(=O)OCC(=O)NC2CCCC(C)C2C)cc1S(=O)(=O)N1CCCCC1 (stereo not drawn) was read as Mot1-301 SUMO 9.1.
O=[N+]([O-])c1ccc(N/N=C/c2cccc(O)c2O)cc1 was read as NALP1 inh 14.5, IMP-1 inh -0.6, VIM-2 inh -0.3, SUMO HTRF inh 4.5, DNA FID counter 12.5 and Mot1-301 SUMO 317.4*.
`CSCC[C@H](NC(=O)N1C[C@H]2C[C@@H](C1)c1cccc(=O)n1C2)C(=O)Nc1ccc(NC(C)=O)cc1` gave NALP1 inh 12.8, IMP-1 inh -2.9, VIM-2 inh -3.3, SUMO HTRF inh 4.8, DNA FID counter -9.8 and Mot1-301 SUMO 2.7.
`CCN(CC)CCCN(C(=O)c1ccccc1C)c1nc(-c2ccc(OC)cc2)cs1` gave NALP1 inh 13.5, IMP-1 inh -2.2, VIM-2 inh -1.7, SUMO HTRF inh 1.5, DNA FID counter 15.1 and Mot1-301 SUMO -20.6.
CCOC(=O)C1=C(O)c2ccccc2C(=O)/C1=C\c1ccc(C)cc1 was read as NALP1 inh 56.8, IMP-1 inh -3.4, VIM-2 inh -3.0, SUMO HTRF inh 10.7, DNA FID counter -0.3 and Mot1-301 SUMO 279.6*.
CC(C)N1CC=C2C(C#N)=C(N)C(C#N)(C#N)[C@H](c3ccoc3)[C@H]2C1 was read as NALP1 inh 15.5, IMP-1 inh -1.4, VIM-2 inh 1.6, SUMO HTRF inh 56.2*, DNA FID counter 2.4 and Mot1-301 SUMO 6.1.
`Cc1ccc(/C=C2\Oc3cc(OCC(=O)NN)ccc3C2=O)o1` gave NALP1 inh -17.0, IMP-1 inh -3.2, VIM-2 inh -2.5, SUMO HTRF inh 58.8*, DNA FID counter -31.0 and Mot1-301 SUMO 17.7.
For CC(=O)Oc1ccc(/C(C)=N/N2CCN(Cc3ccc(C)cc3)CC2)cc1 the results were NALP1 inh 13.0, IMP-1 inh -3.0, VIM-2 inh -1.9, SUMO HTRF inh 0.3, DNA FID counter -6.8 and Mot1-301 SUMO -3.6.
Cc1ccc(-n2ncc(C(=O)O)c2C2CCN(C(=O)OC(C)(C)C)CC2)cc1 was read as NALP1 inh 5.9, IMP-1 inh 2.0, VIM-2 inh 8.4*, SUMO HTRF inh 17.5, DNA FID counter -42.2 and Mot1-301 SUMO -3.3.
Screening Cc1ccc(CN2CCSc3sccc3C2=O)cc1 returned NALP1 inh 25.6*, IMP-1 inh -2.1, VIM-2 inh -0.2, SUMO HTRF inh 9.3, DNA FID counter -8.8 and Mot1-301 SUMO 69.3.
O=C(Nc1cccnc1)c1cccnc1Cl was read as NALP1 inh -6.7, IMP-1 inh -2.6, VIM-2 inh -0.1, SUMO HTRF inh 10.9, DNA FID counter -1.1 and Mot1-301 SUMO 339.3*.
